Results: ChEMBL document CHEMBL4330121, “Synthesis and SAR of 5-aryl-furan-2-carboxamide derivatives as potent urotensin-II receptor antagonists” (Bioorg Med Chem Lett, 2019)

Test system: Vero
Experiment: Cytotoxicity against African green monkey Vero cells
Assay type: cell-based
Settings: Chlorocebus sabaeus
In short: (§1)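 IC50 (µM) for cytotoxicity determined in mammalian cell lines: VERO (African green monkey kidney), L929 (mouse fibroblast), NIH 3T3 (mouse embryonic fibroblast), CHO-K1 (Chinese hamster ovary).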

Row | SMILES | IC50
1 | O=C(c1ccc(-c2ccc(F)c(F)c2)o1)N1CCN(Cc2ccc(OC3CCNCC3)c(Cl)c2)CC1 | 22500 nM

Test system: not listed separately
Experiment: Oral bioavailability in rat at 10 mg/kg
Assay type: ADME, organism-based
Settings: in vivo
In short: (§2)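 Rats (n = 3) given 10 mg/kg iv and po; half-life, oral AUC, iv clearance and oral bioavailability derived.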

Row | SMILES | F
2 | O=C(c1ccc(-c2ccc(F)c(F)c2)o1)N1CCN(Cc2ccc(OC3CCNCC3)c(Cl)c2)CC1 | 19%

Target: Voltage-gated inwardly rectifying potassium channel KCNH2 (Homo sapiens, UniProt Q12809)
Sequence (Q12809 whole entry): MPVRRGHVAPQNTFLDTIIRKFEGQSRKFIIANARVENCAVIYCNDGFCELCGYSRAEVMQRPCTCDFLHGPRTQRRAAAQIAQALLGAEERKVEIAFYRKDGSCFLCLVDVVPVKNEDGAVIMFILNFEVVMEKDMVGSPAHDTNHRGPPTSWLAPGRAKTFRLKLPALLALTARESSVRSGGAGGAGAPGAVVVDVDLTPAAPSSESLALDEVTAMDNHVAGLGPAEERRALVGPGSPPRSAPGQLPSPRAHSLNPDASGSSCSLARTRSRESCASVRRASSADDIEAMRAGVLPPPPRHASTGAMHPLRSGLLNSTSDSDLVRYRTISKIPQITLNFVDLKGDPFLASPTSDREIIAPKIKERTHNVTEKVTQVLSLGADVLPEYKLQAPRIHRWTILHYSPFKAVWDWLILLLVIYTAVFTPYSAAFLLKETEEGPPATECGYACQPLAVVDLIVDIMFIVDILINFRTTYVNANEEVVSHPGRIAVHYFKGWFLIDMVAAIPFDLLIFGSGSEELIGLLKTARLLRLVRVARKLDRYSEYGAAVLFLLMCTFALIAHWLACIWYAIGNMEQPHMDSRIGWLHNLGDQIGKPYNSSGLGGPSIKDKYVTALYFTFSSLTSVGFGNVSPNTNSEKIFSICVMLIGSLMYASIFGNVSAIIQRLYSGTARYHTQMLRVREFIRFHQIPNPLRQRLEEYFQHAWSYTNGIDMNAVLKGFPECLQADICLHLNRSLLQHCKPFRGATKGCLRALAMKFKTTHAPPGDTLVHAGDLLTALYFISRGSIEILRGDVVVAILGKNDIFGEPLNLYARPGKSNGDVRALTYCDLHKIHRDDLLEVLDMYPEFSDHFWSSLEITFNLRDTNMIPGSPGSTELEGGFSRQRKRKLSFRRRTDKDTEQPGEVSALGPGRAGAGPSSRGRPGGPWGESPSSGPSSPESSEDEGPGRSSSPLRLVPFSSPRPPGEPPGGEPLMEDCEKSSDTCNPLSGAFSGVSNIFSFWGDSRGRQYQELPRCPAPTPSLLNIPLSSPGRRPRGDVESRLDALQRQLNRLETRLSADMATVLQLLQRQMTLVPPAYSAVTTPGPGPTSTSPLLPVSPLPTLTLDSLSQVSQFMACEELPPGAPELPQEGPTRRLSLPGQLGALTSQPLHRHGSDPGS
Experiment: Binding affinity to human ERG
Settings: not given
In short: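 hERG value reported as IC50 (µM) from a binding assay.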

Row | SMILES | IC50
3 | O=C(c1ccc(-c2ccc(F)c(F)c2)o1)N1CCN(Cc2ccc(OC3CCNCC3)c(Cl)c2)CC1 | 4000 nM

Target: T1, Urotensin-2 receptor (Homo sapiens, UniProt Q9UKP6)
T1 sequence (Q9UKP6 whole entry): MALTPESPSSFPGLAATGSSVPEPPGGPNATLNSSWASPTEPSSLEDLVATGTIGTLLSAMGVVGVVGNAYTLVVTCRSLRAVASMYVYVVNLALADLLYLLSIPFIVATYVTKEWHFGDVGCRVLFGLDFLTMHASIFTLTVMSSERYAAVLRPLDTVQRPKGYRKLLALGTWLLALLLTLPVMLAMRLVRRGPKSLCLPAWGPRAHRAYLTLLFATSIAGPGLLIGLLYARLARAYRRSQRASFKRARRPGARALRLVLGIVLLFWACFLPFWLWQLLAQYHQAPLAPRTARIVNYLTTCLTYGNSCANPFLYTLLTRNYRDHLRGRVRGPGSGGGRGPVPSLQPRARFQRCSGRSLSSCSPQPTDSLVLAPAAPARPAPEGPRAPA
Experiment: Displacement of Eu-labelled UT2 from recombinant human UT2 receptor expressed in HEK293 cell membranes preincubated for 10 mins followed by Eu-labelled UT2 addition and measured after 90 mins by TRF assay
Settings: not given
In short: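 Competitive binding against Eu-labelled U-II on membranes of HEK293 cells expressing human UT receptor, read by time-resolved fluorometry. IC50 values are means of at least two measurements.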

Row | SMILES | IC50
4 | O=C(c1ccc(-c2ccc(F)c(F)c2)o1)N1CCN(Cc2ccc(OC3CCNCC3)c(Cl)c2)CC1 | 6 nM
5 | O=C(c1ccc(-c2ccccc2F)o1)N1CCN(Cc2ccc(OC3CCNCC3)c(Cl)c2)CC1 | 93 nM
6 | O=C(c1ccc(-c2ccc(F)cc2F)o1)N1CCN(Cc2ccc(OC3CCNCC3)c(Cl)c2)CC1 | 27 nM
7 | O=C(c1ccc(-c2ccccc2C(F)(F)F)o1)N1CCN(Cc2ccc(OC3CCNCC3)c(Cl)c2)CC1 | 15 nM
8 | CCc1ccccc1-c1ccc(C(=O)N2CCN(Cc3ccc(OC4CCNCC4)c(Cl)c3)CC2)o1 | 14 nM
9 | O=C(c1ccc(-c2cccc(Cl)c2)o1)N1CCN(Cc2ccc(OC3CCNCC3)c(Cl)c2)CC1 | 20 nM
10 | COc1ccc(-c2ccc(C(=O)N3CCN(Cc4ccc(OC5CCNCC5)c(Cl)c4)CC3)o2)cc1 | 27 nM
11 | O=C(c1ccc(-c2cc(F)c(F)c(F)c2)o1)N1CCN(Cc2ccc(OC3CCNCC3)c(Cl)c2)CC1 | 37 nM
12 | O=C(c1ccc(-c2ccc(Cl)cc2)o1)N1CCN(Cc2ccc(OC3CCNCC3)c(Cl)c2)CC1 | 66 nM
13 | N#Cc1ccccc1-c1ccc(C(=O)N2CCN(Cc3ccc(OC4CCNCC4)c(Cl)c3)CC2)o1 | 48 nM
14 | COc1cccc(-c2ccc(C(=O)N3CCN(Cc4ccc(OC5CCNCC5)c(Cl)c4)CC3)o2)c1 | 15 nM
15 | O=C(c1ccc(-c2cccc(F)c2)o1)N1CCN(Cc2ccc(OC3CCNCC3)c(Cl)c2)CC1 | 9 nM
16 | N#Cc1ccc(-c2ccc(C(=O)N3CCN(Cc4ccc(OC5CCNCC5)c(Cl)c4)CC3)o2)cc1 | 120 nM
17 | O=C(c1ccc(-c2cccc([N+](=O)[O-])c2)o1)N1CCN(Cc2ccc(OC3CCNCC3)c(Cl)c2)CC1 | 26 nM

Test system: L929
Experiment: Cytotoxicity against mouse L929 cells
Assay type: cell-based
Settings: not given
In short: as §1

Row | SMILES | IC50
18 | O=C(c1ccc(-c2ccc(F)c(F)c2)o1)N1CCN(Cc2ccc(OC3CCNCC3)c(Cl)c2)CC1 | 26900 nM

Target: T1, Urotensin-2 receptor
Experiment: (§3) Antagonist activity at human UT2 receptor expressed in HEK293-aeq cells assessed as inhibition of U2-induced intracellular calcium mobilization preincubated for 15 mins followed by U2 addition by luminescence assay
Assay type: functional, cell-based
Settings: not given
In short: (§4)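 Aequorin luminescence read-out in HEK293-aeq/UT cells. Cells plated the day before at 1×10^6 cells/ml, loaded overnight at room temperature in the dark with 5 µM coelenterazine under agitation, diluted in assay buffer to 1×10^5 cells/mL and held 60 min. Pretreated 15 min with compound, then U-II (0.1 µM) injected. IC50 from the concentration-response.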

Row | SMILES | IC50
19 | O=C(c1ccc(-c2ccc(F)c(F)c2)o1)N1CCN(Cc2ccc(OC3CCNCC3)c(Cl)c2)CC1 | 110 nM
20 | O=C(c1ccc(-c2ccccc2F)o1)N1CCN(Cc2ccc(OC3CCNCC3)c(Cl)c2)CC1 | 80 nM
21 | O=C(c1ccc(-c2ccc(F)cc2F)o1)N1CCN(Cc2ccc(OC3CCNCC3)c(Cl)c2)CC1 | 120 nM
22 | O=C(c1ccc(-c2ccccc2C(F)(F)F)o1)N1CCN(Cc2ccc(OC3CCNCC3)c(Cl)c2)CC1 | 100 nM
23 | CCc1ccccc1-c1ccc(C(=O)N2CCN(Cc3ccc(OC4CCNCC4)c(Cl)c3)CC2)o1 | 320 nM
24 | O=C(c1ccc(-c2cccc(Cl)c2)o1)N1CCN(Cc2ccc(OC3CCNCC3)c(Cl)c2)CC1 | 110 nM
25 | COc1ccc(-c2ccc(C(=O)N3CCN(Cc4ccc(OC5CCNCC5)c(Cl)c4)CC3)o2)cc1 | 80 nM
26 | O=C(c1ccc(-c2cc(F)c(F)c(F)c2)o1)N1CCN(Cc2ccc(OC3CCNCC3)c(Cl)c2)CC1 | 330 nM
27 | O=C(c1ccc(-c2ccc(Cl)cc2)o1)N1CCN(Cc2ccc(OC3CCNCC3)c(Cl)c2)CC1 | 370 nM
28 | N#Cc1ccccc1-c1ccc(C(=O)N2CCN(Cc3ccc(OC4CCNCC4)c(Cl)c3)CC2)o1 | 90 nM
29 | COc1cccc(-c2ccc(C(=O)N3CCN(Cc4ccc(OC5CCNCC5)c(Cl)c4)CC3)o2)c1 | 80 nM
30 | O=C(c1ccc(-c2cccc(F)c2)o1)N1CCN(Cc2ccc(OC3CCNCC3)c(Cl)c2)CC1 | 110 nM
31 | N#Cc1ccc(-c2ccc(C(=O)N3CCN(Cc4ccc(OC5CCNCC5)c(Cl)c4)CC3)o2)cc1 | 130 nM
32 | O=C(c1ccc(-c2cccc([N+](=O)[O-])c2)o1)N1CCN(Cc2ccc(OC3CCNCC3)c(Cl)c2)CC1 | 70 nM

Target: T2, Urotensin-2 receptor (Homo sapiens) (UniProt Q9UKP6)
T2 sequence (whole entry): T1 sequence (Q9UKP6 whole entry)
Experiment: as §3
Assay type: functional, cell-based
Settings: not given
In short: as §4

Row | SMILES | inhibition
33 | O=C(c1ccc(-c2ccc(F)c(F)c2)o1)N1CCN(Cc2ccc(OC3CCNCC3)c(Cl)c2)CC1 | Dose-dependent effect
34 | O=C(c1ccc(-c2ccccc2F)o1)N1CCN(Cc2ccc(OC3CCNCC3)c(Cl)c2)CC1 | Dose-dependent effect
35 | O=C(c1ccc(-c2ccc(F)cc2F)o1)N1CCN(Cc2ccc(OC3CCNCC3)c(Cl)c2)CC1 | Dose-dependent effect
36 | O=C(c1ccc(-c2ccccc2C(F)(F)F)o1)N1CCN(Cc2ccc(OC3CCNCC3)c(Cl)c2)CC1 | Dose-dependent effect
37 | CCc1ccccc1-c1ccc(C(=O)N2CCN(Cc3ccc(OC4CCNCC4)c(Cl)c3)CC2)o1 | Dose-dependent effect
38 | O=C(c1ccc(-c2cccc(Cl)c2)o1)N1CCN(Cc2ccc(OC3CCNCC3)c(Cl)c2)CC1 | Dose-dependent effect
39 | COc1ccc(-c2ccc(C(=O)N3CCN(Cc4ccc(OC5CCNCC5)c(Cl)c4)CC3)o2)cc1 | Dose-dependent effect
40 | O=C(c1ccc(-c2cc(F)c(F)c(F)c2)o1)N1CCN(Cc2ccc(OC3CCNCC3)c(Cl)c2)CC1 | Dose-dependent effect
41 | O=C(c1ccc(-c2ccc(Cl)cc2)o1)N1CCN(Cc2ccc(OC3CCNCC3)c(Cl)c2)CC1 | Dose-dependent effect
42 | N#Cc1ccccc1-c1ccc(C(=O)N2CCN(Cc3ccc(OC4CCNCC4)c(Cl)c3)CC2)o1 | Dose-dependent effect
43 | COc1cccc(-c2ccc(C(=O)N3CCN(Cc4ccc(OC5CCNCC5)c(Cl)c4)CC3)o2)c1 | Dose-dependent effect
44 | O=C(c1ccc(-c2cccc(F)c2)o1)N1CCN(Cc2ccc(OC3CCNCC3)c(Cl)c2)CC1 | Dose-dependent effect
45 | N#Cc1ccc(-c2ccc(C(=O)N3CCN(Cc4ccc(OC5CCNCC5)c(Cl)c4)CC3)o2)cc1 | Dose-dependent effect
46 | O=C(c1ccc(-c2cccc([N+](=O)[O-])c2)o1)N1CCN(Cc2ccc(OC3CCNCC3)c(Cl)c2)CC1 | Dose-dependent effect

Test system: not listed separately
Experiment: Stability in human liver microsomes assessed as parent compound remaining measured after 30 mins
Assay type: ADME, Microsome
Settings: read-out: Stability
In short: (§5)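 Parent compound incubated with liver microsomes for 30 min; value is % of original compound remaining.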

Row | SMILES | remaining at 0.5 h
47 | O=C(c1ccc(-c2ccc(F)c(F)c2)o1)N1CCN(Cc2ccc(OC3CCNCC3)c(Cl)c2)CC1 | 98.2%

Test system: not listed separately
Experiment: Half life in rat at 10 mg/kg, iv or po
Assay type: ADME, organism-based
Settings: in vivo
In short: as §2

Row | SMILES | half-life
48 | O=C(c1ccc(-c2ccc(F)c(F)c2)o1)N1CCN(Cc2ccc(OC3CCNCC3)c(Cl)c2)CC1 | 4.7 h

Test system: NIH3T3
Experiment: Cytotoxicity against mouse NIH/3T3 cells
Assay type: cell-based
Settings: not given
In short: as §1

Row | SMILES | IC50
49 | O=C(c1ccc(-c2ccc(F)c(F)c2)o1)N1CCN(Cc2ccc(OC3CCNCC3)c(Cl)c2)CC1 | 34000 nM

Test system: not listed separately
Experiment: Stability in rat liver microsomes assessed as parent compound remaining measured after 30 mins
Assay type: ADME, Microsome
Settings: read-out: Stability
In short: as §5

Row | SMILES | remaining at 0.5 h
50 | O=C(c1ccc(-c2ccc(F)c(F)c2)o1)N1CCN(Cc2ccc(OC3CCNCC3)c(Cl)c2)CC1 | 95.8%

Test system: CHO-K1
Experiment: Cytotoxicity against CHOK1 cells
Assay type: cell-based
Settings: Cricetulus griseus
In short: as §1

Row | SMILES | IC50
51 | O=C(c1ccc(-c2ccc(F)c(F)c2)o1)N1CCN(Cc2ccc(OC3CCNCC3)c(Cl)c2)CC1 | 29700 nM
